Experimental data pooled from the literature.
Each line is one published result; the experiments were not run side by side.
Cell line: HL-60
Observed: cell growth or viability

Structure (SMILES)	assay	conditions	IC50
O=C(CSc1nc2ccccc2s1)N/N=C/c1ccc(OCC(=O)Nc2cccc([N+](=O)[O-])c2)cc1	MTS	72 h	> 100 µM
O=C(NO)c1ccc(Cn2cnc3c(Nc4ccc(Br)cc4F)ncnc32)cc1	MTT	72 h	5.98 µM
CN1CCc2c(c3ccccc3n2Cc2ccc(C(=O)NO)cc2)C1	CCK-8	48 h	8.87 µM
O=C(CSc1nc2ccccc2s1)N/N=C/c1ccc(OCC(=O)Nc2cccc(Br)c2)cc1	MTS	72 h	> 100 µM
FC(F)(F)c1ccc(-c2cc(CNc3cccc4cccnc34)on2)cc1	MTS	72 h	> 100 µM
O=C(CSc1nc2ccccc2s1)N/N=C/c1ccc(OCC(=O)Nc2ccc([N+](=O)[O-])cc2)cc1	MTS	72 h	16.1 µM
O=C(NO)c1ccc(Cn2cnc3c(Nc4ccc(F)c(Cl)c4)ncnc32)cc1	MTT	72 h	2.55 µM
C=C1C[C@@]23CC[C@H]4[C@@](C)(CCC[C@@]4(C)C(=O)O)[C@@H]2CC[C@@H]1C3	XTT	75 h	155 µM
COc1ccc(Nc2ncnc3c2ncn3Cc2ccc(C(=O)NO)cc2)cc1	MTT	72 h	1.98 µM
O=c1cc(OCc2cc(-c3ccc(C(F)(F)F)cc3)no2)c2ccccc2o1	MTS	72 h	> 100 µM
O=C(NO)c1ccc(Cn2cnc3c(Nc4ccc(Cl)cc4)ncnc32)cc1	MTT	72 h	0.62 µM
N#Cc1ccc(-c2cc(COc3cc(C(F)(F)F)nc4ccccc34)on2)cc1	MTS	72 h	62.2 µM
